# SIRT5 inh – sirtuin-5 (human) deacylase inhibition; Purified SirT5, succinyl-peptide AMC, trypsin-coupled fluorescence; inhibition, % at 15 µM; actives 1.1% (n = 330,000); in the data active = inhibition above about 15%
# Target sequence (Q9NXA8 whole entry, looked up): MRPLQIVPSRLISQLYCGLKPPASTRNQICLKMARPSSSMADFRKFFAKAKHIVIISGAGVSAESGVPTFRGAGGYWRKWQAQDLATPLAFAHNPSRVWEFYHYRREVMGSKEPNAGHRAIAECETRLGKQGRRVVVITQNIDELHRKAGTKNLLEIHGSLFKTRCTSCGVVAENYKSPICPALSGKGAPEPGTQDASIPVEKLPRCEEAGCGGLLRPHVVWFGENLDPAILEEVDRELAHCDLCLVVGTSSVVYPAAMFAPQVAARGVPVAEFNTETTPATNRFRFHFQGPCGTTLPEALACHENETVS
# DENV2 CPE – inhibitors of DENV2 cytopathic effect; actives 1.7% (n = 350,000); DENV2-infected cells, cytopathic effect rescue, plate reader; CPE inhibition, % at 9.99 µM; in the data active = CPE inhibition above about 20%, passing the limit was not always enough; tested in BHK-21 cells;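 also: 0% = median of neutral control wells and 100% = median of positive control wells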
# E-sel inducer – E-selectin induction on HUVECs; P16581; HUVEC E-selectin immunofluorescence imaging; normalized: neutral wells 0, TNF-alpha wells 100; activation, % at 7.58 µM; actives 0.37% (n = 260,000); AID 686992;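 active = mean E-selectin-positive cell signal at least 10% of the positive control, reached in at least 60% of replicates, without over 20% cell loss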
#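 Test system: HUVEC; input: 3,000 HUVEC/well; measured by: immunofluorescence imaging; read-out: % PE-positive cells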
# * = called active by the depositor; ? = inconclusive; . = not tested or not shown. Shown are actives, neighbours in structure and some others; about 2.9% of the full set was active somewhere.
SMILES,SIRT5 inh,DENV2 CPE,E-sel inducer
CO[C@@H](CN(C)Cc1nccs1)[C@H](C)CN([C@@H](C)CO)S(=O)(=O)c1ccc(F)cc1,-2.1,-0.8,0.3
CCN(C(=O)COC(=O)c1ccc(Cl)nc1)C1CCS(=O)(=O)C1 (configuration not stated),-2.2,-2.2,2.5
COc1ccc2c(c1)CCC1=C2NC(=S)NC1c1ccc(N(C)C)cc1 (configuration not stated),15.3*,2.3,0.3
CCC(Cc1ccccc1)NS(=O)(=O)c1ccc2c(c1)NC(=O)CO2 (configuration not stated),1.0,-2.0,0.1
CCOc1cnc(C(=O)NNC(=O)C(Br)C(C)C)o1 (configuration not stated),.,0.6,.
O=C(NN1CCOCC1)c1ccc(Cl)cc1[N+](=O)[O-],-1.6,-3.9,45.0*
CCCC#Cc1ccc2c(c1)O[C@H](CN(C)C(=O)c1ccccc1F)[C@@H](C)CN([C@@H](C)CO)S2(=O)=O,18.5*,13.8,0.5
COc1cc(/C=C/C(=O)OCC(=O)N2CC(=O)Nc3ccccc32)ccc1O,15.3*,-3.3,0.2
COc1ccc2c3c([nH]c2c1)[C@H](CO)N(C(=O)CN(C)C)CC31CN(Cc2ccccc2Cl)C1,.,32.5*,-0.6
CCCCCc1c(-c2ccccc2F)ncn1CCc1ccccc1OC,.,-8.2,-0.2
C[C@H]1CN([C@@H](C)CO)C(=O)c2cccc(NC(=O)Nc3cccc4ccccc34)c2O[C@H]1CN(C)Cc1ccc(-c2ccccc2)cc1,.,.,89.7*
CC(C)NC(=S)N1CCCN(c2ncccc2[N+](=O)[O-])CC1,17.5*,1.3,0.4
Cc1ccc(S(=O)(=O)N(C)C[C@@H]2OCCCC[C@@H](C)Oc3ccc(NS(=O)(=O)c4ccccc4)cc3C(=O)N([C@@H](C)CO)C[C@@H]2C)cc1,20.6*,2.5,-0.2
COCC(=O)Nc1ccc2c(c1)C(=O)N(C)C[C@H](OC)[C@H](C)CN[C@H](C)CO2,.,.,0.3
CNC[C@@H]1Oc2cc(C#Cc3ccc(OC)cc3)ccc2S(=O)(=O)N([C@H](C)CO)C[C@H]1C,2.1,-8.4,1.5
COc1ccc(CNC(=O)/C=C/[C@H]2O[C@@H](n3cc(C)c(=O)[nH]c3=O)C[C@@H]2O)cc1,0.2,0.6,0.9
COCC(=O)Nc1ccc2c(c1)C(=O)N(C)C[C@H](OC)[C@@H](C)CN(C(C)=O)[C@H](C)CO2,-1.7,3.7,-0.1
CN(CC(=O)Nc1cccc(Cl)c1)S(=O)(=O)c1ccc2c(c1)n(C)c(=O)c(=O)n2C,32.8*,2.1,0.5
O=c1cc(-c2ccc(O)cc2)oc2c([C@@H]3O[C@H](CO)[C@@H](O)[C@H](O)[C@H]3O)c(O)c([C@@H]3O[C@H](CO)[C@@H](O)[C@H](O)[C@H]3O)c(O)c12,0.1,12.7,-0.1
C/C(=N\Nc1ccccc1)c1cc2ccccc2oc1=O,-4.7,-5.2,.
C[C@@H]1CN([C@@H](C)CO)S(=O)(=O)c2ccc(C#CC(C)(C)O)cc2O[C@@H]1CN(C)C(=O)CC1CC1,3.9,-4.1,-0.5
Cc1noc(C)c1S(=O)(=O)N(C)C[C@@H]1OCCCC[C@@H](C)Oc2ccc(NS(=O)(=O)c3ccc(Cl)cc3)cc2C(=O)N([C@@H](C)CO)C[C@H]1C,2.0,35.7*,1.0
CN(C)C(=O)C[C@H]1CC[C@@H](NC(=O)C2CCOCC2)[C@H](CO)O1,0.0,-6.1,11.9
COc1ccccc1N1CCN(C2CCCN(Cc3ccc(Cl)cc3)C2)CC1 (configuration not stated),-7.0,-1.3,.
Cc1cccc(NC(=S)NCCN2CCOCC2)c1,3.0,1.5,-2.6
SMILES,SIRT5 inh,DENV2 CPE,E-sel inducer
CC(=O)OCC(=O)[C@@]1(O)CC[C@H]2[C@@H]3CCC4=CC(=O)CC[C@]4(C)[C@H]3[C@@H](O)C[C@@]21C,3.3,3.5,1.5
CN(Cc1ccc(Cl)c(Cl)c1)C(=O)C1CC(=O)N(c2ccc3c(c2)OCCO3)C1 (configuration not stated),0.5,29.7*,0.0
COc1cccc(/C=N/NC(=O)c2cnn(-c3ccccc3)c2N)c1,.,7.5,0.0
CCO[C@H]1OC(C(N)=O)=C[C@@H](c2coc3ccccc3c2=O)[C@@H]1CCCO,0.4,0.8,-0.1
Cc1nc2c(=O)[nH]c(=S)[nH]c2[nH]c1=O,41.4*,-5.8,0.3
CC(=O)N(C)C[C@H]1Oc2ncc(Br)cc2C(=O)N([C@H](C)CO)C[C@@H]1C,-3.1,?,0.4
O=C(Nc1cc(F)ccc1F)N1CCCCN2[C@H](C1)[C@H](c1ccc(-c3ccccc3)cc1)[C@@H]2CO,3.2,36.3*,-0.3
COc1ccccc1NC(=O)N1CCCCN2[C@H](CO)[C@H](c3ccc(-c4cccc(F)c4)cc3)[C@@H]2C1,15.7*,-13.3,-0.6
C/C(CS(=O)(=O)c1ccc(Cl)cc1)=N/NC(N)=S,1.3,-1.2,.
CC(C)NC(=O)Nc1ccc2c(c1)C(=O)N([C@H](C)CO)C[C@@H](C)[C@H](CN(C)CC1CC1)OCCCC[C@H](C)O2,2.9,-3.7,0.1
CCC(=O)N1CC2(C1)[C@@H](c1ccc(-c3ccccc3)cc1)[C@@H](CO)N2S(C)(=O)=O,2.5,-2.1,-0.4
Cc1cc(Cl)c2oc(C(=O)N(C)CCCN3CCOCC3)c(C)c2c1,-1.7,8.2,0.0
CCN(C[C@H]1N[C@@](Cc2ccccc2)(C(=O)OC)[C@H]2C(=O)N(Cc3ccccc3)C(=O)[C@@H]12)S(=O)(=O)c1ccc(C)cc1,-3.3,14.8,.
COc1cc(C(=O)NC(C)c2ccccc2)ccc1OCC(=O)N1CCOCC1 (configuration not stated),-2.2,9.4,-0.2
COc1ccc(NC(=O)N(C)C[C@@H]2Oc3c(NS(=O)(=O)c4ccccc4)cccc3C(=O)N([C@H](C)CO)C[C@@H]2C)cc1,.,.,-0.5
C[C@H](CO)N1C[C@H](C)[C@@H](CN(C)C)OCCCC[C@H](C)Oc2ccc(NC(=O)Nc3ccc4c(c3)OCO4)cc2C1=O,0.3,-4.4,0.4
CCOC(=O)C1=NOC(COc2ccccc2C=O)C1 (configuration not stated),22.6*,-1.7,.
O=C(c1cccnc1)N1C[C@@H]2[C@H](c3ccccc31)[C@@H](CO)N2C(=O)C1CCCCC1,-2.5,52.1*,0.1
CCC(=O)N1C[C@H](C)[C@H](OC)CN(C)C(=O)c2cc(NC(=O)c3cc(C)on3)ccc2OC[C@H]1C,.,.,0.7
O=S(=O)(c1ccc(F)cc1)N1CCCCN2[C@@H](CO)[C@H](c3ccc(-c4ccccc4F)cc3)[C@@H]2C1,22.0*,-2.9,.
COc1ccc(CN(C)C[C@@H]2Oc3ccc(NC(=O)Nc4ccc(F)cc4)cc3CC(=O)N([C@H](C)CO)C[C@@H]2C)cc1,4.2,-2.4,75.7*
CCCC(C)NC(=O)CN1C(=O)c2cccc3cccc1c23 (configuration not stated),-25.1,11.8,.
CCOc1ccc(CCNS(=O)(=O)c2cn(C)cn2)cc1OCC,33.1*,-2.3,0.3
Cc1ccc(OCCSc2nc3ccccc3n2CC(=O)O)cc1,16.5*,-1.0,.
C[C@H](NC(=O)C1CCN(S(=O)(=O)c2ccccc2)CC1)C(=O)NCc1ccc(F)cc1,0.1,-4.6,.

# Screening data as filed in PubChem BioAssay.
